Results: the M2OR odorant receptor database

Target: T1, OR10J5 (Homo sapiens) (UniProt Q8NHC4)
T1 sequence (whole entry): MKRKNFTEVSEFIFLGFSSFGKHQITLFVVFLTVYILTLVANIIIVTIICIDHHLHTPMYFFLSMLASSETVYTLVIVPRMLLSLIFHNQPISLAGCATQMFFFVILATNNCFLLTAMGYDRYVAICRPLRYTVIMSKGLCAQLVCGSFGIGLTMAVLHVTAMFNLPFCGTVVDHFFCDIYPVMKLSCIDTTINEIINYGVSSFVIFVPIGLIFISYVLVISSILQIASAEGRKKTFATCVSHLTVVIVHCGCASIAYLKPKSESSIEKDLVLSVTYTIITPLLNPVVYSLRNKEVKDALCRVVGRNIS
Settings: stereoisomer not certain
How it was run: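 Each receptor–molecule pair is labelled responsive or non-responsive (inactive) according to whether the original authors judged the measured signal statistically different from baseline. The data were taken from the main text and supplementary material of published papers and checked for typos and inconsistencies. Assay methods differed by source, with transient luciferase assays in mammalian cell lines being common.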
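Also: active if original authors judged signal statistically different from baseline.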

Structure (SMILES): CCCCCCCC(C)=O
- odorant receptor agonist call: inactive
